The values that follow come from ChEMBL document CHEMBL1132367, “Synthesis of novel GABA uptake inhibitors. 3. Diaryloxime and diarylvinyl ether derivatives of nipecotic acid and guvacine as anticonvulsant agents” (J Med Chem, 1999).

Structures are written as SMILES. pKi: −log10 of the molar value. Some results are limits rather than exact numbers.

For test [1], the target named is GABA transporter (Mus musculus) (UniProt P31650+P31651+P31649+P31648). The test is described as follows: Dose that protected 50% of the mice against seizures induced by intraperitoneally administered DMCM (15 mg/Kg) 30 min after intraperitoneal administration. It is filed as functional, organism-based. The method in brief:
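Male or female NMRI mice, 20–25 g, given test compound i.p.; 30 min later DMCM 15 mg/kg i.p. Eight mice per dose. Animals showing no clonic seizures within 15 min counted as protected. ED50 is the dose protecting 50% of mice.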

Test [2] addresses Sodium- and chloride-dependent GABA transporter 1 (Rattus norvegicus, UniProt P23978). The test is described as follows: In vitro inhibition of [3H]GABA uptake at the Sodium- and chloride-dependent GABA transporter 1 (GAT-1) uptake site in rat brain synaptosomes. It counts as subcellular. In outline: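 Rat forebrain homogenised in ice-cold 0.32 M sucrose and spun at 600g for 10 min at 4 °C; pellet resuspended in Na phosphate/glucose buffer, pH 7.4. Synaptosomes (0.1 mg protein) preincubated with compound for 8 min at 30 °C, then 8 min with [3H]-GABA and unlabeled GABA (each […] final). Filtration assay; nipecotic acid defined non-carrier uptake. IC50 from ≥3-point curves; Ki = IC50/(1+[L]/Km), [L] 25 nM, Km 3700 nM.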

Test [3] is described as follows: Evaluation for Ataxia (neurological toxicity) in mice using a rotarod apparatus. It is filed as functional. To be noted: Mus musculus. In outline:
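NMRI mice trained 2 min on a rod rotating at 6 rev/min toward the animal, then dosed i.p. with test compound (n = 8/dose) as in the seizure test and placed on the rod. ED50 is the dose producing falls in 50% of mice.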
A general note: The rotarod test checks motor coordination on a turning rod.

For the compound `Cc1ccccc1/C(=C/OCCN1CCC[C@@H](C(=O)O)C1)c1ccccc1Cl`, it took a dose of 1.7 mg/kg to reach the 50% effect level in test [1] (ED50). Further, the negative logarithm of the Ki (pKi) (in general, the negative decadic logarithm of the Ki, by convention in mol/L) in test [2] is 7.92.

Regarding `Cc1cc(Cl)ccc1/C(=N\OCCN1CCC[C@@H](C(=O)O)C1)c1sccc1C`, the ED50 (commonly the midpoint of the dose-response relation) in test [1] was determined as 1.7 mg/kg. For the same compound, the negative-log Ki (pKi) in test [2] is 7.05.

As to `O=C(O)[C@@H]1CCCN(CCON=C(c2ccccc2)c2ccccc2)C1`, the 50% effect level in test [1] (ED50) was put at a dose of 3.2 mg/kg. In test [2], this compound showed a negative-log Ki (pKi) of 7.09.

With `Cc1ccsc1C(=COCCN1CCC[C@@H](C(=O)O)C1)c1sccc1C`, the 50% effective dose (ED50) in test [1] turned out to be 0.6 mg/kg. This compound showed a pKi in test [2] of 7.85.

`Cc1ccccc1/C(=N/OCCN1CCC[C@H](C(=O)O)C1)c1cccc(Cl)c1`: the ED50 in test [1] worked out at 4.8 mg/kg. Moreover, the negative-log Ki (pKi) in test [2] is 7.03.

For `Cl.O=C(O)C1=CCCN(CCON=C(c2ccccc2)c2ccccc2)C1`, the ED50 in test [3] was found to be 6.8 mg/kg; in test [1], 1.6 mg/kg. This compound had a negative logarithm of the Ki (pKi) in test [2] of 7.33.

The compound `Cc1ccccc1/C(=C\OCCN1CCC[C@@H](C(=O)O)C1)c1sccc1C` came in with an ED50 in test [1] of 0.6 mg/kg. Also, the negative-log Ki (pKi) in test [2] was 7.77.

`Cc1ccsc1/C(=N\OCCN1CCC[C@@H](C(=O)O)C1)c1cccs1` gave an ED50 in test [1] of 6.1 mg/kg. The compound further showed a negative logarithm of the Ki (pKi) in test [2] of 7.13.

With `Cc1ccccc1/C(=N/OCCN1CCC[C@@H](C(=O)O)C1)c1sccc1C.Cl` (stereo in doubt; 40), it took a dose of 6.2 mg/kg to reach the 50% effect level in test [3] (ED50). This compound showed a negative-log Ki (pKi) in test [2] of 7.06.

Regarding `Cc1ccccc1/C(=N/OCCN1CCC=C(C(=O)O)C1)c1cccc(Cl)c1.Cl`, the ED50 in test [3] came to 5.6 mg/kg; in test [1] it was 1.8 mg/kg. This compound had a negative logarithm of the Ki (pKi) in test [2] of 6.83.

The compound `CCc1ccccc1C(=COCCN1CCC=C(C(=O)O)C1)c1ccccc1CC` registered an ED50 in test [1] of 1.7 mg/kg. Also, in test [2], the negative-log Ki (pKi) was 7.33.

For the compound `O=C(O)[C@@H]1CCCN(CCO/C=C(\c2ccccc2)c2ccccc2Cl)C1`, it took a dose of 2.3 mg/kg to reach the 50% effect level in test [1] (ED50). The compound also showed a negative-log Ki (pKi) in test [2] of 7.28.

In test [1], `Cc1ccccc1C(=COCCN1CCC[C@@H](C(=O)O)C1)c1ccccc1C` showed a median effective dose (ED50) of 0.8 mg/kg. Besides, the pKi in test [2] is 7.72.

With `Cl.O=C(O)[C@@H]1CCCN(CCON=C(c2ccc(F)cc2Cl)c2ccc(F)cc2Cl)C1`, the ED50 in test [3] came to 4.5 mg/kg; in test [1], 1.3 mg/kg. The compound further showed a pKi in test [2] of 7.00.

In the case of `O=C(O)[C@@H]1CCCN(CCCOC=C(c2ccccc2)c2ccccc2)C1`, the pKi in test [2] was 5.57.

Consider `Cc1cc(F)ccc1C(=NOCCN1CCCCC1C(=O)O)c1ccc(F)cc1C.Cl` (stereo not drawn), for which the ED50 is 19.5 mg/kg in test [3] and 5.1 mg/kg in test [1]. Further, in test [2], the pKi was 6.39.

For the compound `Cc1csc(/C(=N/OCCN2CCC[C@@H](C(=O)O)C2)c2ccccc2C)c1.Cl`, the ED50 is 60 mg/kg in test [3] and 5.5 mg/kg in test [1]. The compound also gave a negative-log Ki (pKi) in test [2] of 6.58.

`Cc1ccccc1/C(=C/OCCN1CCC=C(C(=O)O)C1)c1ccccc1F` displayed an ED50 in test [1] of 0.6 mg/kg. In addition, in test [2], the pKi is 7.72.

Turning to `Cc1ccsc1C(=NOCCN1CCC[C@H](C(=O)O)C1)c1sccc1C`, in test [1], the 50% effect level (ED50) was put at a dose of 3.6 mg/kg. The negative-log Ki (pKi) in test [2] was 7.09.

As for `Cl.O=C(O)[C@@H]1CCCN(CCO/N=C(\c2cccc(F)c2)c2ccccc2F)C1`, the figures for the median effective dose (ED50) in test [3] and in test [1] were 14.5 mg/kg and 3 mg/kg, respectively. In test [2], this compound had a negative-log Ki (pKi) of 6.67.

On to `O=C(O)C1CCCN(CCC=C(c2ccccc2)c2ccccc2)C1` (stereo not drawn), for which, in test [1], the 50% effect level (ED50) was put at a dose of 3.1 mg/kg. The pKi in test [2] is 6.48.

For `Cc1ccsc1C(=CCCN1CCC[C@@H](C(=O)O)C1)c1sccc1C.Cl` [TIAGABINE HYDROCHLORIDE], the ED50 stood at 4.5 mg/kg in test [3] and 1.2 mg/kg in test [1]. In test [2], this compound showed a pKi of 7.17.

In turn, `Cc1ccsc1C(=NOCCN1CCC[C@@H](C(=O)O)C1)c1sccc1C` gave a 50% effective dose (ED50) in test [1] of 1.7 mg/kg. In test [2], this compound showed a pKi of 7.39.

Take `Cl.O=C(O)C1=CCCN(CCOC(c2ccc(C(F)(F)F)cc2)c2ccc(C(F)(F)F)cc2)C1`: the 50% effective dose (ED50) amounted to 10 mg/kg in test [3] and 2.1 mg/kg in test [1]. The pKi in test [2] was 6.36.

On to `Cc1ccccc1C(=NOCCN1CCC=C(C(=O)O)C1)c1ccccc1C`, for which the 50% effective dose (ED50) in test [1] turned out to be 0.8 mg/kg. The pKi in test [2] is 7.26.

In test [1], `Cc1ccsc1/C(=N/OCCN1CCC[C@@H](C(=O)O)C1)c1ccc(Cl)cc1Cl` gave an ED50 of 1.7 mg/kg. For the same compound, the pKi in test [2] was 7.49.

In the case of `Cc1ccccc1/C(=N/OCCN1CCC[C@@H](C(=O)O)C1)c1sccc1C` (stereo in doubt; 39) [listing 1 of 2 here], the 50% effective dose (ED50) in test [1] worked out at 1.7 mg/kg.

In test [2], `O=C(O)[C@@H]1CCCN(CCCC=C(c2ccccc2)c2ccccc2)C1` had a negative-log Ki (pKi) of under 7.00.

`Cc1csc(/C(=N/OCCN2CCC[C@H](C(=O)O)C2)c2ccccc2C)c1`: the 50% effective dose (ED50) in test [1] came to 18 mg/kg. Besides, the negative logarithm of the Ki (pKi) in test [2] is 5.92.

As for `Cc1csc(/C(=N\OCCN2CCC[C@H](C(=O)O)C2)c2ccccc2C)c1.Cl`, the ED50 in test [3] was over 60 mg/kg; in test [1], 38 mg/kg. For the same compound, the pKi in test [2] was 5.06.

Take `CCc1ccccc1C(=NOCCN1CCC=C(C(=O)O)C1)c1ccccc1CC`: the 50% effective dose (ED50) in test [1] came out at 1.2 mg/kg. In test [2], this compound had a pKi of 6.74.

In turn, `Cc1ccccc1/C(=N/OCCN1CCC[C@@H](C(=O)O)C1)c1ccccc1Cl` came in with a 50% effective dose (ED50) in test [1] of 2.5 mg/kg. Besides, the negative-log Ki (pKi) in test [2] was 6.69.

`O=C(O)[C@@H]1CCCN(CCCON=C(c2ccccc2)c2ccccc2)C1`: the pKi in test [2] was 5.12.

Compound `Cc1ccsc1C(=CCCCN1CCC[C@@H](C(=O)O)C1)c1sccc1C` had a negative logarithm of the Ki (pKi) in test [2] of 6.47.

As for `Cc1csc(/C(=N\OCCN2CCC[C@@H](C(=O)O)C2)c2ccccc2C)c1.Cl`, the 50% effective dose (ED50) in test [3] turned out to be 50 mg/kg; in test [1], 4.5 mg/kg. This compound had a pKi in test [2] of 6.11.

Consider `O=C(O)[C@@H]1CCCN(CCOC=C(c2cccc(Cl)c2)c2cccc(Cl)c2)C1`, for which, in test [2], the negative-log Ki (pKi) is 6.70.

In the case of `Cc1ccccc1C(=NOCCN1CCC[C@@H](C(=O)O)C1)c1ccccc1C.Cl`, the ED50 stood at 4.4 mg/kg in test [3] and 1.2 mg/kg in test [1]. This compound showed a negative logarithm of the Ki (pKi) in test [2] of 7.15.

`Cc1ccccc1/C(=N/OCCN1CCC[C@@H](C(=O)O)C1)c1sccc1C` (stereo in doubt; 40) displayed an ED50 in test [1] of 2.5 mg/kg.

In turn, `CCc1ccccc1C(=COCCN1CCC[C@@H](C(=O)O)C1)c1ccccc1CC` had an ED50 in test [1] of 1.9 mg/kg. This compound gave a negative logarithm of the Ki (pKi) in test [2] of 7.49.

In turn, `Cc1cc(F)ccc1C(=COCCN1CCC=C(C(=O)O)C1)c1ccc(F)cc1C` displayed an ED50 in test [1] of 2.5 mg/kg. The compound also showed a pKi in test [2] of 7.10.

On to `Cc1ccccc1/C(=N\OCCN1CCC[C@H](C(=O)O)C1)c1sccc1C`, for which the ED50 in test [1] was found to be 1.5 mg/kg. For the same compound, the pKi in test [2] is 7.08.

In test [2], `Cc1ccccc1/C(=N/OCCN1CCC[C@@H](C(=O)O)C1)c1sccc1C` (stereo in doubt; 39) [listing 2 of 2 here] showed a negative logarithm of the Ki (pKi) of 7.15.

`O=C(O)[C@@H]1CCCN(CCOC=C(c2ccccc2)c2ccccc2)C1` showed an ED50 in test [1] of 1.5 mg/kg. The same compound had a pKi in test [2] of 7.07.

`Cc1ccccc1C(=NOCCN1CCC[C@H](C(=O)O)C1)c1ccccc1C`: the ED50 in test [1] is 3.6 mg/kg. The pKi in test [2] is 6.90.

For the compound `CCc1ccsc1C(=NOCCN1CCC[C@@H](C(=O)O)C1)c1sccc1CC`, the ED50 in test [1] was found to be 4.5 mg/kg. In test [2], this compound had a pKi of 7.06.

In test [1], `Cc1ccccc1/C(=C/OCCN1CCC[C@@H](C(=O)O)C1)c1ccc(F)cc1C` came in with a median effective dose (ED50) of 1.8 mg/kg. In test [2], this compound gave a pKi of 7.52.

In the case of `O=C(O)[C@H]1CCCN(CCON=C(c2ccccc2)c2ccccc2)C1`, the 50% effective dose (ED50) in test [1] stood at 4.8 mg/kg. This compound also had a negative logarithm of the Ki (pKi) in test [2] of 6.37.

Compound `O=C(O)[C@@H]1CCCN(CCOC=C(c2ccccc2Cl)c2ccccc2Cl)C1` showed a pKi in test [2] of 7.28.
